Assay results: ChEMBL document CHEMBL4706728, “Discovery of a Highly Selective and Potent TRPC3 Inhibitor with High Metabolic Stability and Low Toxicity” (ACS Med Chem Lett, 2021)

Biological target: T1, Short transient receptor potential channel 7 (Homo sapiens) (UniProt Q9HCX4)
T1 sequence (whole entry): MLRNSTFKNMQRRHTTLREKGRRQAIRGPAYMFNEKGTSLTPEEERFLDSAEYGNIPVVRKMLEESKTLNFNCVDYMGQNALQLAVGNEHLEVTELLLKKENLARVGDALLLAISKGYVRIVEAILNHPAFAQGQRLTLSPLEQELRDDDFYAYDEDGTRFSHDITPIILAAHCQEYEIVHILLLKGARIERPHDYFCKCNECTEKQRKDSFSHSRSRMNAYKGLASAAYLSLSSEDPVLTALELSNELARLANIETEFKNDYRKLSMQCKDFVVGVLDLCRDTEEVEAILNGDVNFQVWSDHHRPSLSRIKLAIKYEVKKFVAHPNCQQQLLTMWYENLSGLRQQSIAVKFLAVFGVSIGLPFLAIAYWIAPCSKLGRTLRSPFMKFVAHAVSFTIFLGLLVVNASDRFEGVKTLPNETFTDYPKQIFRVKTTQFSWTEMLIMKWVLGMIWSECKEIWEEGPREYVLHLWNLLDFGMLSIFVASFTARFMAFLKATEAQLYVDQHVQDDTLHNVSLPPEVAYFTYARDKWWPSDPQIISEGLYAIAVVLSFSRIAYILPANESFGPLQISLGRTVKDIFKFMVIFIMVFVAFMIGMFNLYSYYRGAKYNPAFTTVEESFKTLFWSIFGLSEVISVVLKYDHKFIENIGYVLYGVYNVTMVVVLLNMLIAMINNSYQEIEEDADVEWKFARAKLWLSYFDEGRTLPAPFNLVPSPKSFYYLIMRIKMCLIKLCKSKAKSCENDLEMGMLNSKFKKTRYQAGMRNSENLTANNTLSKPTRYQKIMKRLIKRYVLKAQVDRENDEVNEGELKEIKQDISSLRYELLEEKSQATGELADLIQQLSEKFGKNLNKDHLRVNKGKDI
Assay: Inhibition of human TRPC7 expressed in HEK293 cells assessed as inhibition of GSK170-induced current at 10 uM by whole cell patch-clamp method
Type: cell-based
Procedure, shortened: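 TRP channels overexpressed in HEK293 cells (hTRPA1, rTRPV1, rTRPV4, mouse TRPC6, hTRPC7, hTRPM8). Whole-cell patch clamp with Ca2+-free solutions to avoid desensitization. Channels fully activated with high concentrations of their agonists (AITC for TRPA1, capsaicin for TRPV1, GSK1016790A for TRPV4), then 10 μM test compound perfused with agonist. Result expressed as percentage of peak current blocked; mean ± SD.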

CCNC(=O)c1cnn(-c2ccc(-n3ccc(Cl)c(Cl)c3=O)cc2)c1C(F)(F)F
inhibition: 26%
